High-throughput results from PubChem BioAssay.
OXTR agonist: human OXTR agonists, primary screen, fluorescence, CHO-OTR cells, Fluo-8 calcium. Oxytocin receptor (Homo sapiens), P30559. Fluo-8 calcium fluorescence; normalized: DMSO 0%, oxytocin 100%. activation, % at 3 µM. hit rate 0.32% among 320,000;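 active means activation above the mean of all tested compounds plus 3 SD, cutoff set per screening run, cut at about 20% in these data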;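 further: peak over basal fluorescence ratio from a 100 s FLIPR kinetic read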
OXTR potentiate: human OXTR potentiators, primary screen, fluorescence, CHO-OTR cells, Fluo-8 calcium | hit rate 0.061% among 320,000 | Fluo-8 calcium fluorescence, potentiator mode; 0% = oxytocin EC15, 100% = EC100 | activation, % at 3 µM | Oxytocin receptor (Homo sapiens), P30559;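 active means activation above that plate's cutoff, the mean activation of tested compounds plus 3 SD, cut at about 6.6% in these data, passing the limit was not always enough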
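System: human OTR in CHO cells / Also added: sub-maximal oxytocin, roughly EC15 / Control set: EC15 oxytocin low, 75 nM oxytocin high / Schedule: 6 min compound pre-incubation at room temperature, 100 s kinetic read / Compound: single-point 3.0 µM / Replication: singlicate / Technique: Fluo-8 calcium dye fluorescence / Read-out basis: % activation of max/min ratio relative to oxytocin controls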
CHO parental Ca: ATP-evoked calcium signal inhibitors, parental CHO, primary screen, counter-screen for OX1R antagonist project, cell-based, fluorescence, Fluo-8 calcium dye | parental CHO-K1, ATP-induced calcium, Fluo-8 fluorescence | inhibition, % at 5.6 µM | hit rate 0.63% among 330,000 | AID 463079, 2010;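 active means inhibition above that plate's mean sample inhibition plus 3 SD, cut at about 26% in these data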
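test system = CHO parental line | reagent = ATP stimulus | measured by = intracellular calcium via Fluo-8 no-wash fluorescent dye | control set = ATP and no-ATP DMSO wells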
V1R ag counter: agonists of human V1a receptor, primary screen, counter-screen for OXTR agonist project, fluorescence, CHO-V1R cells; Vasopressin V1a receptor (Homo sapiens), P37288; Fluo-8 calcium fluorescence, agonist mode; 0% DMSO, 100% 3 nM vasopressin; activation, % at 3 µM; hit rate 0.25% among 320,000;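 active means activation above the mean activation of all tested compounds plus 3 SD, per screening run, cut at about 20% in these data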;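 further: signal is peak over basal fluorescence ratio across a 100 second FLIPR read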
Target sequence (P37288 whole entry, looked up): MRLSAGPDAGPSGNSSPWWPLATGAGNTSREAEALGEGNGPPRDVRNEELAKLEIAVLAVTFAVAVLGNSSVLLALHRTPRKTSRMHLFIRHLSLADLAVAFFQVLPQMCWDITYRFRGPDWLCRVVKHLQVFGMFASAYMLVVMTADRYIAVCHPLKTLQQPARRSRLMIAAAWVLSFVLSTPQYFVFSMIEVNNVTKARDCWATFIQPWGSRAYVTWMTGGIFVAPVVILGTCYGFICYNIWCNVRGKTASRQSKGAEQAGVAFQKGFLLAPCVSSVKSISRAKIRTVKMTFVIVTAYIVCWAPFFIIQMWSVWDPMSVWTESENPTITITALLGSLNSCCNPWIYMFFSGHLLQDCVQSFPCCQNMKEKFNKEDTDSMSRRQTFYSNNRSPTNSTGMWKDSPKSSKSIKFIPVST
OX1R antag-1: OX1R (HCRTR1) antagonists, primary screen, fluorescence, CHO/OX1R cells, Fluo-8 calcium, orexin A. Orexin/Hypocretin receptor type 1 (Homo sapiens), O43613. Fluo-8 calcium fluorescence. inhibition, % at 5 µM. hit rate 0.43% among 330,000. AID 434989, 2010;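 active means inhibition above its plate's threshold, mean inhibition of all tested compounds on the plate plus 3 SD, cut at about 37% in these data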
OX1R antag-2: antagonists of human orexin 1 receptor (OX1R). Orexin/Hypocretin receptor type 1 (Homo sapiens), O43613. hit rate 1.8% among 330,000. inhibition, % at 6.6 µM. OX1R-expressing cells, FRET antagonist read-out. AID 485270, 2010; in the data active means inhibition mostly above about 38%, no sharp cut-off; inactive means mostly below about 40%
Each line names hits and unclear results; the compound was inactive in the other large screens. In the library only some 2.7% were active in any assay of this set; here they are far more common.

Cc1cc(-c2ccc(C)c(S(=O)(=O)NCc3cccc(Br)c3)c2)on1	OX1R antag-2 38
CSCCC(NS(=O)(=O)c1ccccc1F)C(=O)Nc1cccc(C)n1 (stereo unspecified)	none
O=C1c2cccc(O)c2C(=O)c2c(O)cc(CO)cc21	OX1R antag-2 48
COc1ccccc1C(=O)Nc1ccc2c(c1)nc1n2CCSC1	OX1R antag-2 53.6
COc1ccc(Cc2nnc(SCC(=O)Nc3ccc(N4CCOCC4)cc3)o2)cc1	none
Cc1ccc(Cn2c(=N)c(C(=O)NCc3ccco3)cc3c(=O)n4ccccc4nc32)cc1	none
COc1ccc2cc3cc(C(=O)NCCN4CCc5ccccc5C4)oc3nc2c1	OX1R antag-2 42
Cc1ccc(CN2CCNC(=O)C2CC(=O)N(C)C2CCOCC2)cc1 (stereo unspecified)	none
O=C(NCc1ccccc1)c1onc(CSc2ccccc2)c1C(=O)NCC1CC1	CHO parental Ca 47
Cc1ccc(S(=O)(=O)Nn2c(C)nnc2-n2nc(C)cc2C)cc1	none
CCN1CCN(c2ccc(S(=O)(=O)N3CCCCC3)cc2NC(=O)c2ccc([N+](=O)[O-])s2)CC1	none
CCCCN(CC)CCNC(=O)C1CCCN(S(=O)(=O)c2cccc3nsnc23)C1 (stereo unspecified)	none
CC[C@H](C)[C@H](NC(=O)c1ccc(Cl)cc1)C(=O)OCC(=O)c1ccc2c(c1)NC(=O)CO2	CHO parental Ca 83, OX1R antag-1 59
Cc1onc(-c2ccccc2)c1CNC(=O)Nc1ccc(C(F)(F)F)cc1	OX1R antag-2 48.7
CCc1ccc(NC(=O)Cn2nc(C(F)(F)F)c3c2CCC3)cc1	CHO parental Ca 40
CC1CN(C(=O)/C=C/c2ccccc2[N+](=O)[O-])CC(C)O1 (stereo unspecified)	none
CC(C)CC(Nc1ncnc2scc(-c3ccccc3)c12)C(=O)O (stereo unspecified)	none
Cc1ccc(S(=O)(=O)N2[C@@H](c3ccc(C(C)(C)C)cc3)C(C(=O)O)=CC[C@H]2c2ccc(Cl)cc2)cc1	CHO parental Ca 41.4
COc1ccc(Cc2nnc(NC(=O)CSc3ccc(C)cc3)s2)cc1OC	OXTR agonist 57, V1R ag counter 77
O=C(Nc1ncc([N+](=O)[O-])s1)c1cccc([N+](=O)[O-])c1	OX1R antag-2 39
CC(CC(=O)Nc1ncc([N+](=O)[O-])s1)c1ccccc1 (stereo unspecified)	OX1R antag-2 35
Cc1ccc(NC(=O)c2ccc(Cl)c(S(=O)(=O)N3CCCCC3)c2)nc1	none
O=C(NCc1ccco1)c1cccn2c(=O)c3sccc3nc12	OX1R antag-2 42
CCOC(=O)N1CCN(C(=O)/C=C/c2ccc(C(C)(C)C)cc2)CC1	none
Cc1ccc(CNC(=O)CSc2ccc(-c3ccccn3)nn2)cc1	none
Cc1ccc(NS(=O)(=O)c2ccc(NC(=O)c3cccc(NC(=O)C(C)C)c3)cc2)cc1	CHO parental Ca 67, OX1R antag-1 82
COc1cc(CNC(=O)c2ccc3c(c2)S(=O)(=O)c2ccccc2C3=O)cc(OC)c1	none
Cc1ccc(C)c(NC(=O)CN(C)C(=O)c2ccc(-c3cccc(C(F)(F)F)c3)o2)c1	none
Cc1ccccc1C(=O)Nc1ccc(S(=O)(=O)N2CCOCC2)cc1	none
OCCNCc1c(OCc2ccc(Cl)cc2)ccc2ccccc12	OXTR agonist 29.9, V1R ag counter 29.6
COc1ccc2noc3c2c1C(=O)c1ccccc1-3	OXTR agonist 169, CHO parental Ca 51, V1R ag counter 221, OX1R antag-1 51, OX1R antag-2 100
COc1ccc(C2=C(Nc3ccc(C)cc3)c3ccccc3C2=O)cc1	none
O=C1c2cccc3c(O)ccc(c23)C(=O)N1c1ccc(Cl)cc1	OXTR agonist 186.2, CHO parental Ca 68.9, V1R ag counter 183.7, OX1R antag-1 84.6
O=C(Nc1ccccn1)c1cc2ccccc2o1	none
O=C(Nc1ccc(F)cc1)Nc1cc(OCC(F)(F)F)cc(OCC(F)(F)F)c1	CHO parental Ca 40
N#Cc1cccnc1N1CCN(C(=O)c2cccc3c2C(=O)c2ccc(-c4ccc(Cl)c(C(F)(F)F)c4)cc2S3(=O)=O)CC1	none
Cc1c(Nc2cc(N3CCOCC3)c3nonc3c2[N+](=O)[O-])c(=O)n(-c2ccccc2)n1C	none
CN(C)CCNc1ccc(-c2nn(C)c(=O)c3ccccc23)cc1[N+](=O)[O-]	OX1R antag-2 42.5
CCOc1ccc(S(=O)(=O)N2CCC(C(=O)NCc3ccncc3)CC2)cc1Cl	none
Cc1oc2cc(Br)c(O)c(Br)c2c1-c1ccccc1	none
O=[N+]([O-])c1cc(-c2ncccn2)cs1	OX1R antag-2 51
Cc1cc(C)cc(NC(=O)CCNS(=O)(=O)c2cc(Br)cnc2N)c1	OX1R antag-2 65
COc1c(C)cc(C(=O)C2CCCN(C(=O)c3ccc4[nH]ccc4c3)C2)cc1C (stereo unspecified)	OX1R antag-2 75
O=C1c2ccccc2C(=O)N1c1ccc(Cl)cc1	none
O=C(O)COc1ccccc1C=NNC(=O)c1ccccc1NS(=O)(=O)c1cccs1	none
COCc1cc(C)nc2sc(C(=O)Nc3cccc(OC)c3)c(N)c12	OX1R antag-2 38.8
COc1cccc(NC(=S)NC(=O)Cc2ccc(Cl)cc2)c1	OXTR agonist 24.5, V1R ag counter 30.9
O=C(Nc1cc2nn(-c3ccccc3)nc2cc1Cl)c1ccco1	none
S=C1NCN(C2CCCCC2)CN1Cc1ccccc1	none
Nc1cc(S(=O)(=O)Nc2ccc(Cl)cc2)ccc1N1CCOCC1	CHO parental Ca 36
O=C(Nc1ncccn1)c1ccc([N+](=O)[O-])cc1	OX1R antag-2 58
COc1ccc(-c2cc(-c3c(O)c(OC)c4occc4c3OC)[nH]n2)cc1OC	OX1R antag-1 61.7, OX1R antag-2 69.5
CCN(CC)c1cc(NCCO)c([N+](=O)[O-])c2nonc12	OX1R antag-2 53
CCOC(=O)N1CCN(Cc2nc3cc(NC(=O)c4cccs4)ccc3n2CC)CC1	none
CC(C)(C)n1ncc2c(=O)n(Cc3cccc(Cn4cnc5c(cnn5C(C)(C)C)c4=O)c3F)cnc21	CHO parental Ca 61.9, OX1R antag-1 63.9
CC(C)[C@H](NC(=O)c1ccccc1)C(=O)OCC(=O)c1ccc2c(c1)NC(=O)CO2	none
CCN(CC)S(=O)(=O)c1ccc2[nH]c(=O)cc(C(=O)Nc3ccc(C)c(S(=O)(=O)N(CC)CC)c3)c2c1	none
O=C1NC(=Nc2ccccc2)c2c1cccc2[N+](=O)[O-]	OX1R antag-2 74
Cc1cccc(Cn2c(NCCO)nc3c2c(=O)n(C)c(=O)n3C)c1	none
